Laboratory results taken from ChEMBL document CHEMBL2375275, “Design and synthesis of novel chromenone derivatives as interleukin-5 inhibitors” (Bioorg Med Chem, 2013).

Each compound was assayed against T1, Interleukin-5 (Mus musculus) (UniProt P04401) (assay: Inhibition interleukin-5 in mouse Y16 cells at 30 uM after 48 hrs by WST-1 assay).
T1 sequence (whole entry): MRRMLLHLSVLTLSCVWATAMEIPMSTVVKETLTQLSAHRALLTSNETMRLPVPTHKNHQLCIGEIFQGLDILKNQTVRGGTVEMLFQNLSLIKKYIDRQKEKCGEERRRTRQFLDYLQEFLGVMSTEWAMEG
Assay type: cell-based
How it was run: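 IL-5-dependent pro-B Y16 cells stimulated with 3 U/mL mIL-5 and incubated 48 h with or without sample; cell metabolism read by WST-1 as proliferation index.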

First: O=C(CCc1coc2cccc(OCC3CCCCC3)c2c1=O)c1ccc(C(F)(F)F)cc1
Second: O=C(CCc1coc2cccc(OCC3CCCCC3)c2c1=O)c1ccc(F)cc1
The inhibition of the first is lower: 5.3% for the first, 93% for the second.

`O=c1c(CCC(O)c2ccc(F)cc2)coc2cccc(OCC3CCCCC3)c12` (centres undefined) and `O=c1c(CCC(O)c2ccc(O)cc2)coc2cccc(OCC3CCCCC3)c12` (centres undefined) are the same in inhibition: 94% for the first, 94% for the second.

First: CC(C)(C)c1ccc(C(O)CCc2coc3cccc(OCC4CCCCC4)c3c2=O)cc1 (centres undefined)
Second: Cc1ccc(C(O)CCc2coc3cccc(OCC4CCCCC4)c3c2=O)cc1 (centres undefined)
The inhibition of the first is lower: 6.6% for the first, 13.5% for the second.

Compared with `O=C(CCc1coc2cccc(OCC3CCCCC3)c2c1=O)c1ccc(Cl)c(Cl)c1`, `O=C(CCc1coc2cccc(OCC3CCCCC3)c2c1=O)c1ccc(Cl)cc1` is higher in inhibition: 68% for the first, 94% for the second.

Compared with `O=C(CCc1coc2cccc(OCC3CCCCC3)c2c1=O)c1ccccc1`, `O=C(CCc1coc2cccc(OCC3CCCCC3)c2c1=O)c1ccc(O)cc1` is higher in inhibition: 12.3% for the first, 80% for the second.

First: COc1ccc(C(=O)CCC2COc3cccc(OCC4CCCCC4)c3C2=O)cc1 (centres undefined)
Second: O=C(CCC1COc2cccc(OCC3CCCCC3)c2C1=O)c1ccc(Cl)c(Cl)c1 (centres undefined)
The inhibition of the first is lower: 34% for the first, 40% for the second.

`N#Cc1ccc(C(O)CCc2coc3cccc(OCC4CCCCC4)c3c2=O)cc1` (centres undefined) and `O=c1c(CCC(O)c2ccc(Cl)cc2)coc2cccc(OCC3CCCCC3)c12` (centres undefined) are the same in inhibition: 94% for the first, 94% for the second.

Going from `N#Cc1ccc(C(=O)CCc2coc3cccc(OCC4CCCCC4)c3c2=O)cc1` to `Cc1ccc(C(=O)CCc2coc3cccc(OCC4CCCCC4)c3c2=O)cc1`, the inhibition falls from 93% to 70%.

First: COc1ccc(C(=O)CCc2coc3cccc(OCC4CCCCC4)c3c2=O)cc1
Second: CC(C)(C)c1ccc(C(=O)CCc2coc3cccc(OCC4CCCCC4)c3c2=O)cc1
The inhibition of the first is higher: 91% for the first, 6.7% for the second.

Going from `O=c1c(CCC(O)c2ccccc2)coc2cccc(OCC3CCCCC3)c12` (centres undefined) to `O=c1c(CCC(O)c2ccc3ccccc3c2)coc2cccc(OCC3CCCCC3)c12` (centres undefined), the inhibition falls from 94% to 86%.

`O=c1c(CCC(O)c2ccc(Cl)c(Cl)c2)coc2cccc(OCC3CCCCC3)c12` (centres undefined) and `COc1ccc(C(O)CCc2coc3cccc(OCC4CCCCC4)c3c2=O)cc1` (centres undefined) are the same in inhibition: 94% for the first, 94% for the second.

Compared with `O=c1c(CCC(O)c2ccc(C(F)(F)F)cc2)coc2cccc(OCC3CCCCC3)c12` (centres undefined), `O=C(CCc1coc2cccc(OCC3CCCCC3)c2c1=O)c1ccc2ccccc2c1` is lower in inhibition: 55% for the first, 10% for the second.
